What all share (type): subcellular
Test [1] deals with Cyclin-dependent kinase 9 (Homo sapiens, UniProt P50750). Description: Inhibition of CDK9 in human HeLa cells lysate at 10 uM pre incubated for 15 mins followed by ATP acyl phosphate probe addition and measured after 10 mins by LC-MS/MS analysis relative to control. Conditions: time 25.0 min. In short, it runs like this:
(§1)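 KiNativ profiling in HeLa lysate (5 mg/mL total protein). Lysate incubated 15 min with inhibitor at 50, 10, 2, 0.8 or 0 μM. ATP or ADP acylphosphate probe then added (5 μM final) and reacted 10 min. Reaction stopped with urea and analysed by targeted MS, using up to four fragment ions per kinase peptide-probe conjugate. % inhibition taken against untreated lysate. Run in duplicate.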

The target in test [2] is Cyclin-dependent kinase 10 (Homo sapiens, UniProt Q15131). Briefly: Inhibition of CDK10 in human HeLa cells lysate pre incubated for 15 mins followed by ATP acyl phosphate probe addition and measured after 10 mins by LC-MS/MS analysis. In short, it runs like this:
as §1

Test [3] addresses T1, Mitogen-activated protein kinase kinase kinase 7 (Homo sapiens) (UniProt O43318).
T1 sequence (whole entry): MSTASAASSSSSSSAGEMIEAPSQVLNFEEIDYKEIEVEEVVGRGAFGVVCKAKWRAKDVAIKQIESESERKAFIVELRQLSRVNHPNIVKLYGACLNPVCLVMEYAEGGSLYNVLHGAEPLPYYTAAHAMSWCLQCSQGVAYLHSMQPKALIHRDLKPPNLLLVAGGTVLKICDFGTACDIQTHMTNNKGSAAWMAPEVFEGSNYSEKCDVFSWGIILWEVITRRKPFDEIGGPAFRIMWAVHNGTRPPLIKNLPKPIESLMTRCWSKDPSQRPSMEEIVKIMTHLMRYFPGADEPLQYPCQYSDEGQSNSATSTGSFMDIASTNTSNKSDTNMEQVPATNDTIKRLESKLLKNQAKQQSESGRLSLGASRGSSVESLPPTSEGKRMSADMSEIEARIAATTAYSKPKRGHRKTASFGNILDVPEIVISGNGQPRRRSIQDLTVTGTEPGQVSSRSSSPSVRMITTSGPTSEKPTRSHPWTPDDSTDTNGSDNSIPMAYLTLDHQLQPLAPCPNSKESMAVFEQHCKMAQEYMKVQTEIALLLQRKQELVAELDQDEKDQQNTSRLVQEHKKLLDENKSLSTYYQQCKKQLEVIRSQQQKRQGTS
Description: Inhibition of TAK1 in human HeLa cells lysate at 50 uM pre incubated for 15 mins followed by ATP acyl phosphate probe addition and measured after 10 mins by LC-MS/MS analysis relative to control. Conditions: time 25.0 min.

The target in test [4] is Eukaryotic elongation factor 2 kinase (Homo sapiens) (UniProt O00418). Description: Inhibition of EEF2K in human HeLa cells lysate at 2 uM pre incubated for 15 mins followed by ATP acyl phosphate probe addition and measured after 10 mins by LC-MS/MS analysis relative to control. The settings on record: time 25.0 min.
The target in test [5] is T2, Scaffold protein ILK (Homo sapiens) (UniProt Q13418).
T2 sequence (whole entry): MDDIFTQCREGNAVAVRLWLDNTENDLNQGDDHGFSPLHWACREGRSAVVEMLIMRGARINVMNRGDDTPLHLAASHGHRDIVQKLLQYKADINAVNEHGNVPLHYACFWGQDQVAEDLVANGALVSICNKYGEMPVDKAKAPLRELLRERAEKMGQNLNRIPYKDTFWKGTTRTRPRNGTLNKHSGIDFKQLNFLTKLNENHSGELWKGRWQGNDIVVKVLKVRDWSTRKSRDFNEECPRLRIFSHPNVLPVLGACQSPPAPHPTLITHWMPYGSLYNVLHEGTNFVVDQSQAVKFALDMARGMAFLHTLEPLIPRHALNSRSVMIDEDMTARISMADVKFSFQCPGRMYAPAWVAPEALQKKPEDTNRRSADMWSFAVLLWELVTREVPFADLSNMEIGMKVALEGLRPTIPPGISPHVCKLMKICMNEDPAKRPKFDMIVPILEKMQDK
Description: Inhibition of ILK in human HeLa cells lysate at 50 uM pre incubated for 15 mins followed by ATP acyl phosphate probe addition and measured after 10 mins by LC-MS/MS analysis relative to control. Conditions: time 25.0 min.

The target in test [6] is Dual specificity mitogen-activated protein kinase kinase; MEK1/2 (Homo sapiens, UniProt P36507+Q02750). Description: Inhibition of MAP2K1/MAP2K2in human HeLa cells lysate at 10 uM pre incubated for 15 mins followed by ADP acyl phosphate probe addition and measured after 10 mins by LC-MS/MS analysis relative to control. The settings on record: time 25.0 min.
In test [7] the target is T3, Ribosomal protein S6 kinase alpha-1 (Homo sapiens, UniProt Q15418). Description: Inhibition of RSK1 domain 1 in human HeLa cells lysate pre incubated for 15 mins followed by ADP acyl phosphate probe addition and measured after 10 mins by LC-MS/MS analysis.
Test [8] has as its target T3, Ribosomal protein S6 kinase alpha-1. Briefly: Inhibition of RSK1 domain 2 in human HeLa cells lysate at 2 uM pre incubated for 15 mins followed by ATP acyl phosphate probe addition and measured after 10 mins by LC-MS/MS analysis relative to control. Conditions: time 25.0 min.
Test [9] concerns the target Serine/threonine-protein kinase tousled-like 2 (Homo sapiens, UniProt Q86UE8). Briefly: Inhibition of TLK2 in human HeLa cells lysate at 2 uM pre incubated for 15 mins followed by ADP acyl phosphate probe addition and measured after 10 mins by LC-MS/MS analysis relative to control. Conditions: time 25.0 min.
Test [10] has as its target Microtubule-associated serine/threonine-protein kinase 3 (Homo sapiens, UniProt O60307). Briefly: Inhibition of MAST3 in human HeLa cells lysate at 50 uM pre incubated for 15 mins followed by ATP acyl phosphate probe addition and measured after 10 mins by LC-MS/MS analysis relative to control. The settings on record: time 25.0 min.
For test [11], the target named is Wee1-like protein kinase (Homo sapiens, UniProt P30291). Description: Inhibition of Wee1 in human HeLa cells lysate pre incubated for 15 mins followed by ATP acyl phosphate probe addition and measured after 10 mins by LC-MS/MS analysis.
The target in test [12] is Serine/threonine-protein kinase Chk2 (Homo sapiens, UniProt O96017). Description: Inhibition of CHK2 in human HeLa cells lysate pre incubated for 15 mins followed by ADP acyl phosphate probe addition and measured after 10 mins by LC-MS/MS analysis.
The target of test [13] is Activated CDC42 kinase 1 (Homo sapiens, UniProt Q07912). Briefly: Inhibition of ACK1 in human HeLa cells lysate at 50 uM pre incubated for 15 mins followed by ADP acyl phosphate probe addition and measured after 10 mins by LC-MS/MS analysis relative to control. Conditions: time 25.0 min. In short, it runs like this:
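HeLa cell lysates (5 mg/mL total protein) were preincubated with inhibitor at 0, 0.8, 2, 10 or 50 μM for 15 min. ATP or ADP acylphosphate probe was then added (5 μM final) for 10 min, and reactions were stopped with urea. Up to four fragment ions per kinase probe-peptide were quantified by targeted MS. % inhibition was taken relative to untreated lysate. Run in duplicate.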

The target in test [14] is Serine/threonine-protein kinase 24 (Homo sapiens, UniProt Q9Y6E0). Description: Inhibition of MST3 in human HeLa cells lysate at 2 uM pre incubated for 15 mins followed by ADP acyl phosphate probe addition and measured after 10 mins by LC-MS/MS analysis relative to control. The settings on record: time 25.0 min.

T3 sequence (Q15418 whole entry, the tested form may be a part): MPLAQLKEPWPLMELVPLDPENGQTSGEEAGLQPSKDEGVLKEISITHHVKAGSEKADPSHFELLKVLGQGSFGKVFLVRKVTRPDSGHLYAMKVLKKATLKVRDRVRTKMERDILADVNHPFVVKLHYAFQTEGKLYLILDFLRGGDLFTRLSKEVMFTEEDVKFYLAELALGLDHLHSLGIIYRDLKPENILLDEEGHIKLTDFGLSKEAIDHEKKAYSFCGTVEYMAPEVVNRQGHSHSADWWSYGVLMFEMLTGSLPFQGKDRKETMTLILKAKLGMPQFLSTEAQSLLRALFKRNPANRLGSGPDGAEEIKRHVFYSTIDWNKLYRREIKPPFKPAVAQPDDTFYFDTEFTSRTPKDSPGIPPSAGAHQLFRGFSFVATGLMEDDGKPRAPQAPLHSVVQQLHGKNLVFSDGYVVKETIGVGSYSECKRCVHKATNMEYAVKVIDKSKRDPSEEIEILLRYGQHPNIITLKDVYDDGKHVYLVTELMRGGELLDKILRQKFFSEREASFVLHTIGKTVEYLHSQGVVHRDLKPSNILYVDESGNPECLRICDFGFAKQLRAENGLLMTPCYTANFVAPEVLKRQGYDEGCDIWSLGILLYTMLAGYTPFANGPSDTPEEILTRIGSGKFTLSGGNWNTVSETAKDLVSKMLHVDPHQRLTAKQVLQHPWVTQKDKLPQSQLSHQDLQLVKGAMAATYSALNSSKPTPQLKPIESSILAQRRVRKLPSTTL
Activated CDC42 kinase 1, sequence (Q07912 whole entry, looked up, the tested form may be a part): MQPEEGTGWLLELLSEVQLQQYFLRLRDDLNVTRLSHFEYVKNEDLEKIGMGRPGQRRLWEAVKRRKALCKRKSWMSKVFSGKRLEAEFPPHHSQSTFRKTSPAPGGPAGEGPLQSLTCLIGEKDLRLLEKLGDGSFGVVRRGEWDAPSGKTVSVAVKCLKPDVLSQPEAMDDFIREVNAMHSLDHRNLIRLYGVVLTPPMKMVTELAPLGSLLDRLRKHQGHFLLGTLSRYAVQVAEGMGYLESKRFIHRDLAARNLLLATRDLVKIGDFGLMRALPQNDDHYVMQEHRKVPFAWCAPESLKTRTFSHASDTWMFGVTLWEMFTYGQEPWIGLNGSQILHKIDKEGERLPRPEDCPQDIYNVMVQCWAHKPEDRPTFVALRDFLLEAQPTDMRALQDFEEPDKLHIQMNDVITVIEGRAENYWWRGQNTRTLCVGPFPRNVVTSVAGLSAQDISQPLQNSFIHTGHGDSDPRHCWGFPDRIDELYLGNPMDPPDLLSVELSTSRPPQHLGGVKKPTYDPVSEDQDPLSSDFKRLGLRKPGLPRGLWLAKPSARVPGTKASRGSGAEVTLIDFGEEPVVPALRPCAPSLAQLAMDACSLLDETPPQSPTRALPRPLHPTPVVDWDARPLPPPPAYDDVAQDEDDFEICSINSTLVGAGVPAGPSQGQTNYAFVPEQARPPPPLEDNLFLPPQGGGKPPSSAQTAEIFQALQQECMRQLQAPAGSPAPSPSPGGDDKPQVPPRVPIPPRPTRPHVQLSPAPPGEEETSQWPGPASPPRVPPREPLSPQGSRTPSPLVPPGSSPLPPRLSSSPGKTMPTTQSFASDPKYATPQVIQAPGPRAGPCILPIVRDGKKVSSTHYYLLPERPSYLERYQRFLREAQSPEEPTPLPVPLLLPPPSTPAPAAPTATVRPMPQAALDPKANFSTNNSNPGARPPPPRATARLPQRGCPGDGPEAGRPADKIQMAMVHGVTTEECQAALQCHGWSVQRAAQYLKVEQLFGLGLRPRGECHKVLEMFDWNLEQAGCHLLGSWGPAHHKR
Cyclin-dependent kinase 9, sequence (P50750 whole entry, the tested form may be a part): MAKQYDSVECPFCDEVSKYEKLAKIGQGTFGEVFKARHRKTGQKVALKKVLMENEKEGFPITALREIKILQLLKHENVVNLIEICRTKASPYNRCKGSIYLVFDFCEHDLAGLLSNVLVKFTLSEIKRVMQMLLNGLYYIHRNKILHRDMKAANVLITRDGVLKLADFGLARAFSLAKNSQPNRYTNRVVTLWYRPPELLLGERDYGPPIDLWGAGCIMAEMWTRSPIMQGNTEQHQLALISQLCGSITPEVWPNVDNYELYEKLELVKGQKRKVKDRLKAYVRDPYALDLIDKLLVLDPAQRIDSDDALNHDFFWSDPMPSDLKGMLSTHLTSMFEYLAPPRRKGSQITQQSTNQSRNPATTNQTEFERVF
Serine/threonine-protein kinase Chk2, sequence (O96017 whole entry): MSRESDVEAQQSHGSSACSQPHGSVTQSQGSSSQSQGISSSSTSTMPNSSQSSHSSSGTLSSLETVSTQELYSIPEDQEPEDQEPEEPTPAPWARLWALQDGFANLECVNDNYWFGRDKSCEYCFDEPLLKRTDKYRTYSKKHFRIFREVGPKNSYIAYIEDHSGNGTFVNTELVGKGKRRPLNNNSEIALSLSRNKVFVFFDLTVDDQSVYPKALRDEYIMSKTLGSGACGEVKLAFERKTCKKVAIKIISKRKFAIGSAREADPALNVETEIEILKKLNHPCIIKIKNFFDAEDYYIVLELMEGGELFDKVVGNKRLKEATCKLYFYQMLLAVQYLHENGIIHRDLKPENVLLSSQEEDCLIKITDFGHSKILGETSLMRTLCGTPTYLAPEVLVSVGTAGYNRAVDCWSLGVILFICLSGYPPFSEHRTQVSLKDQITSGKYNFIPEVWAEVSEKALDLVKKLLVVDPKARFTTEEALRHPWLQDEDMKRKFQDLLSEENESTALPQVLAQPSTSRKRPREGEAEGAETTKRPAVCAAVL
Dual specificity mitogen-activated protein kinase kinase; MEK1/2, sequence (P36507 whole entry, looked up, the tested form may be a part): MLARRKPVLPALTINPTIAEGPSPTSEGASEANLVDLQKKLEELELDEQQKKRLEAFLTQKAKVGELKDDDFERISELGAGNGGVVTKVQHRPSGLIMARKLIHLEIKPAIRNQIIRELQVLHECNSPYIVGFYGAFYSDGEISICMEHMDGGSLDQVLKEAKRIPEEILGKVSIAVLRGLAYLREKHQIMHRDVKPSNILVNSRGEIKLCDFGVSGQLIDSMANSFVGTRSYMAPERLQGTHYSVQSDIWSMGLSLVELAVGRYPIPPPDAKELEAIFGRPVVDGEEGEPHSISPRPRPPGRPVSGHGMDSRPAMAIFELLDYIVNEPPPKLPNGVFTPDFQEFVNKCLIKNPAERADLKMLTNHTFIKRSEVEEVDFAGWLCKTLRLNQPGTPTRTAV
Dual specificity mitogen-activated protein kinase kinase; MEK1/2, sequence (Q02750 whole entry, looked up, the tested form may be a part): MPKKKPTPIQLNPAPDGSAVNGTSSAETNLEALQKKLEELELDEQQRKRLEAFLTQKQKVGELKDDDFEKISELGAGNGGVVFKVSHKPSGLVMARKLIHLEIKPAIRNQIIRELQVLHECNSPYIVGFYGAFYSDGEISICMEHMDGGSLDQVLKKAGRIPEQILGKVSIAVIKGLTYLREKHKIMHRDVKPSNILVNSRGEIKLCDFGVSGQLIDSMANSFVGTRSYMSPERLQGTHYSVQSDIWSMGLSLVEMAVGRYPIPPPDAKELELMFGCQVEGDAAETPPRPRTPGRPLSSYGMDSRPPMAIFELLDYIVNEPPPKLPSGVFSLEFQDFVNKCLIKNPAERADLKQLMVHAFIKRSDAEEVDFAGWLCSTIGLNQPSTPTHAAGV
Serine/threonine-protein kinase tousled-like 2, sequence (Q86UE8 whole entry, looked up): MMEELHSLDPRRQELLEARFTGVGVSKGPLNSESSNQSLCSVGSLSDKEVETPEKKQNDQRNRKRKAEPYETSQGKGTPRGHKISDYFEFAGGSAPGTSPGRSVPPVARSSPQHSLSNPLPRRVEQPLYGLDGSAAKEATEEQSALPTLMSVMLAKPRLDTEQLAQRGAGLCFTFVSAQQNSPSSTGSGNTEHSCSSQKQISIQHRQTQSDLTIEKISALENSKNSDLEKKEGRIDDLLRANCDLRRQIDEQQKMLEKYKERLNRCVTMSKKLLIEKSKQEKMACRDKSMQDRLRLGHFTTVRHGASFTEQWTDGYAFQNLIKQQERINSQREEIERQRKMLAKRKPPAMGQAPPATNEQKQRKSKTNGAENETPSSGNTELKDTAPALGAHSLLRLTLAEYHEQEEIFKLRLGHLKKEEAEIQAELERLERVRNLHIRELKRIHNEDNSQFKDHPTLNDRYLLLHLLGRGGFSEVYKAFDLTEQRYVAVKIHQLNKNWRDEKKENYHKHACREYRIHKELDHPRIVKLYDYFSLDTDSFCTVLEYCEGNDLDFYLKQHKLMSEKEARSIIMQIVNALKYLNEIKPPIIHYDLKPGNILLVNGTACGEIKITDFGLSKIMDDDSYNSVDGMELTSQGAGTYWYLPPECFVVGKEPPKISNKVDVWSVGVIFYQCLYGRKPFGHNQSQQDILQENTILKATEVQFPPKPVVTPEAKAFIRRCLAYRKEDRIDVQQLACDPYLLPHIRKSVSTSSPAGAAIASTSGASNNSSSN
Cyclin-dependent kinase 10, sequence (Q15131 whole entry): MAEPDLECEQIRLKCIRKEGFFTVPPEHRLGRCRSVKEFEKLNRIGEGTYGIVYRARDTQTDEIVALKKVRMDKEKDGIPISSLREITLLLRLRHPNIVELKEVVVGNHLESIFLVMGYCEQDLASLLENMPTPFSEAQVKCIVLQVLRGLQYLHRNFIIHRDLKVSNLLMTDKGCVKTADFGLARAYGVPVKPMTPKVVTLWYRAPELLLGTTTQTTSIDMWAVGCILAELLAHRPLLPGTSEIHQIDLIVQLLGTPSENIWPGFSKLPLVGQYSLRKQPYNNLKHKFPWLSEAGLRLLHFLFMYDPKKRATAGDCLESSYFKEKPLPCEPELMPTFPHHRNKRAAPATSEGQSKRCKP

Broadly, the inhibition is the relative decrease from the control value, in per cent. Broadly, the IC50 is the point on the concentration scale where inhibition reaches its midpoint. Low values mean higher potency, high ones lower potency. In the case of `CCOc1cc(N2CCC(O)CC2)ccc1Nc1ncc2c(n1)N(C)c1ccccc1C(=O)N2C`, the inhibition was -4.1% in test [1]; 15.7% in [3]; 1.5% in test [4]; -6.7% in test [5]; -2.3% in test [6]; 13.6% in test [8]. Moreover, the inhibition in test [9] is 7.3%; in test [10], -5.8%; in test [13], 71.5%; in test [14], 3.2%. Besides, the IC50 in test [2], in [7], in test [11] and in test [12] was over 50 µM throughout.

For the origin of these results see ChEMBL document CHEMBL5661979, “Pharmacological inhibition of BMK1 suppresses tumor growth through promyelocytic leukemia protein” (Cancer Cell, 2010).
